Calls of active or inactive are those of the source. No cut-off for these calls is given here.
Key:
[1] = biological target: T1, Diacylglycerol lipase-alpha (Homo sapiens) (UniProt Q9Y4D2); experiment: Inhibition of human DAGLalpha expressed in HEK293T cell membrane using [14C]SAG substrate at 10 uM in presence of 0.015% Triton X-100 by scintillation counting based radio-TLC assay; assay type: cell membranes; conditions: HEK-293T
T1 sequence (whole entry): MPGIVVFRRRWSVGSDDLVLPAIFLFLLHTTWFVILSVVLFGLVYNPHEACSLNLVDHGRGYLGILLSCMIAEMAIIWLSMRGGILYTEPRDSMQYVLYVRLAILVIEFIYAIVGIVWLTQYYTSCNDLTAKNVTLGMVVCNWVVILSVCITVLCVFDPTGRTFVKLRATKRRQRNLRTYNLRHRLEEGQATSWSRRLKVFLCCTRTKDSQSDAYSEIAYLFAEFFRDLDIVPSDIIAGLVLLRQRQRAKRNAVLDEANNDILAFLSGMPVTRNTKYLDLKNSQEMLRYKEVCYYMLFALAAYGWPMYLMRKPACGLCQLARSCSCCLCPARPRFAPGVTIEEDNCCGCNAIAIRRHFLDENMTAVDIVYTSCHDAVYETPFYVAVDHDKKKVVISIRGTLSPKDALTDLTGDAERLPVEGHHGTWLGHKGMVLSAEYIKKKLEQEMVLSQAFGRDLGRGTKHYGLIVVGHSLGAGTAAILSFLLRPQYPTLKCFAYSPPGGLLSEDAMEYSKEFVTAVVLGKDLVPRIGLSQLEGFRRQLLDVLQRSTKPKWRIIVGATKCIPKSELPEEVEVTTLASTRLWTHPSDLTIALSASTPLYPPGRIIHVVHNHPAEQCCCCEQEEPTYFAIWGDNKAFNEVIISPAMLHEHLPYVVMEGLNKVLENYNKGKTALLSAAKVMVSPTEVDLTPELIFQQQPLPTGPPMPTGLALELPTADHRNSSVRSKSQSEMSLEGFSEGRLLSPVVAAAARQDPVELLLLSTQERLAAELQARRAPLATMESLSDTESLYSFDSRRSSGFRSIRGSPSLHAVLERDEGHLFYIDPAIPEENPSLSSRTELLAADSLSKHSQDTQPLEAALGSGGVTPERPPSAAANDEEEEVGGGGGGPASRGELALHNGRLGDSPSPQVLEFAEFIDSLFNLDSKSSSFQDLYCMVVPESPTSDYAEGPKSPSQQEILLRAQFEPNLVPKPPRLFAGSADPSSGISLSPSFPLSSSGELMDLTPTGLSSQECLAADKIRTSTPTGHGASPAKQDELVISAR
Outline: (§1)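 Sonicated HEK293T protein (100 μg) in 50 mM Tris pH 7.4 with 10 mM CaCl2. Inhibitor in DMSO (10% DMSO standard) preincubated 15 min at 37 °C. [14C]SAG was added to 20 μM final for 20 min at 37 °C, with Triton X-100 where the line states it. Quenched with 2:1 CHCl3/MeOH. Silica TLC in CHCl3/MeOH/NH4OH 86:14:0.75, then 12 h phosphorimaging. Activity = (2-AG+AA)/(2-AG+AA+SAG). Background-subtracted; n=1–2.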

[2] = biological target: T1, Diacylglycerol lipase-alpha (Homo sapiens); experiment: Inhibition of human DAGLalpha expressed in HEK293T cell membrane using [14C]SAG substrate at 10 uM in detergent free solution by […]; assay type: cell-based; conditions: HEK-293T
[3] = biological target: T1, Diacylglycerol lipase-alpha (Homo sapiens); experiment: Inhibition of human DAGLalpha expressed in HEK293T cell membrane using [14C]SAG substrate at 10 uM using JZL184 pretreated protein in detergent free solution by […]; assay type: cell-based; conditions: HEK-293T
[4] = biological target: T1, Diacylglycerol lipase-alpha (Homo sapiens); experiment: Inhibition of human DAGLalpha expressed in HEK293T cell membrane using [14C]SAG substrate at 10 uM in detergent free solution by scintillation counting based radio-TLC assay; conditions: HEK-293T
[5] = biological target: T1, Diacylglycerol lipase-alpha (Homo sapiens); experiment: Inhibition of human DAGLalpha expressed in HEK293T cell membrane using [14C]SAG substrate at 10 uM in presence of 0.05% Triton X-100 by scintillation counting based radio-TLC assay; assay type: cell membranes; conditions: HEK-293T; outline: as §1
[6] = biological target: T2, Diacylglycerol lipase-alpha (Mus musculus) (UniProt Q6WQJ1); experiment: Inhibition of mouse DAGLalpha expressed in HEK293T cell membrane using [14C]SAG substrate at 1000 nM by scintillation counting based radio-TLC assay; assay type: cell membranes; conditions: HEK-293T
T2 sequence (whole entry): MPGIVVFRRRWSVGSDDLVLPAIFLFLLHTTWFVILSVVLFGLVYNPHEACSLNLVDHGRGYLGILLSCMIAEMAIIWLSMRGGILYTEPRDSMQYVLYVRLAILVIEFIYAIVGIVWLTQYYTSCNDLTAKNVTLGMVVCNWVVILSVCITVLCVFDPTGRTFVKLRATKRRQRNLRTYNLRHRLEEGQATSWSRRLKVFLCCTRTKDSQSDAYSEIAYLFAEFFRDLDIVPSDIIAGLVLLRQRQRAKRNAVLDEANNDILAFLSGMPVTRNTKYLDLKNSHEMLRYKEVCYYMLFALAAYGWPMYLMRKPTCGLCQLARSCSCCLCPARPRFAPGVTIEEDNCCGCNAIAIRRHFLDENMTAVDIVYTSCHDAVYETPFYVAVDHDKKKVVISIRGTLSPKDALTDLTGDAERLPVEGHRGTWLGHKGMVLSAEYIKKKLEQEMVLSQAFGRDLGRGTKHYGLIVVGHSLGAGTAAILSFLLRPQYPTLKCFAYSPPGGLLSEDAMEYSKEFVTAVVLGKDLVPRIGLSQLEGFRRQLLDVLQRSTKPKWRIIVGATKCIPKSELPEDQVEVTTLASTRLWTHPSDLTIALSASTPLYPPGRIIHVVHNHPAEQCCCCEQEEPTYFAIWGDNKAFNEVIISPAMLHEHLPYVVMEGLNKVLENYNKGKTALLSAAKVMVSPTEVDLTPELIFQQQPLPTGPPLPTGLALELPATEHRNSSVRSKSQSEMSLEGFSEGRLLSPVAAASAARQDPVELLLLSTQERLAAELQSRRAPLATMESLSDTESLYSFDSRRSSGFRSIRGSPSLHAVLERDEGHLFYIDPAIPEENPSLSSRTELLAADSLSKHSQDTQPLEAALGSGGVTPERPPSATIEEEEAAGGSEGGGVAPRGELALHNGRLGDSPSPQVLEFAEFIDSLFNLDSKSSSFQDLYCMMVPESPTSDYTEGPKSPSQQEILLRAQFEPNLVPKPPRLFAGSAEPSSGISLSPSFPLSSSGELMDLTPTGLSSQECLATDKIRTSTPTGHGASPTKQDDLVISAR

[7] = biological target: T1, Diacylglycerol lipase-alpha (Homo sapiens); experiment: Inhibition of human DAGLalpha expressed in HEK293T cell membrane using [14C]SAG substrate at 10 uM in presence of 0.05% Triton X-100 by […]; assay type: cell-based; conditions: HEK-293T
[8] = Inhibition of bacterial lipoprotein lipase by FRET assay; parameters: species or system Bacteria
Outline: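 Purified enzymes: bacterial lipoprotein lipase (0.46 μg) or porcine pancreatic lipase type II (1.0 μg, suspended in 1:9 DMSO/water). Run in 50 mM Tris pH 7.4 with 10 mM CaCl2. Substrate was the pyrene-dinitrophenyl ether lipid FRET reporter at 25 μM, with compounds screened at 10 μM. Fluorescence was read at ex 320/em 400 nm, and percent inhibition was taken at 1.5 h; n = 1 or 2.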

SMILES | inhibition [1] | inhibition [2] | inhibition [3] | inhibition [4] | inhibition [5] | inhibition [6] | inhibition [7] | IC50 [8]
O=C(Oc1ccc([N+](=O)[O-])cc1)N1CCC(C(O)(c2ccc3c(c2)OCO3)c2ccc3c(c2)OCO3)CC1 | 37% | 59% | 44% | inactive | – | – | – | –
CCCCCCCCCCC[C@@H](C[C@@H]1OC(=O)[C@H]1CCCCCC)OC(=O)[C@@H](NC=O)[C@@H](C)CC | – | 92% | – | – | 98% | 96% | 99% | –
CCCCCCCCCCC[C@@H](C[C@@H]1OC(=O)[C@H]1CCCCCC)OC(=O)[C@@H](NC=O)[C@H](C)CC | – | 92% | – | – | 95% | 88% | 99% | –
CCCCCCCCCCC[C@@H](C[C@@H]1OC(=O)[C@H]1CCCCCC)OC(=O)[C@H](CC)NC=O | – | 93% | – | – | 99% | 96% | 100% | –
CCCCCCCCCCC[C@@H](C[C@@H]1OC(=O)[C@H]1CCCCCC)OC(=O)[C@H](NC=O)[C@@H](C)CC | – | 90% | – | – | 86% | 75% | 98% | –
CCCCCCCCCCC[C@@H](C[C@@H]1OC(=O)[C@H]1CCCCCC)OC(=O)[C@H](NC=O)[C@H](C)CC | – | 90% | – | – | 78% | 69% | 98% | –
CCCCCCCCCCC[C@@H](C[C@@H]1OC(=O)[C@H]1CCCCCC)OC(=O)[C@H](CC(C)C)NC=O [ORLISTAT] | – | – | – | 100% | 100% | – | – | 100 nM

Reference: ChEMBL document CHEMBL2169869, “Assay and inhibition of diacylglycerol lipase activity” (Bioorg Med Chem Lett, 2012)
